This is a sample that favours compounds with a hit; in the whole collection about 2.2% have one here.
DENV2 CPE rescue: inhibitors of DENV2 cytopathic effect | 350,000 compounds, 1.7% hits | CPE inhibition, % at 9.99 µM | DENV2-infected cells, cytopathic effect rescue, plate reader; in the data active means CPE inhibition above about 20%, passing the limit was not always enough; inconclusive means no clear call, values can overlap the other calls; tested in BHK-21 cells;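 further: 0% = median of neutral control wells and 100% = median of positive control wells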
E-selectin induc: E-selectin induction on HUVECs; P16581; HUVEC E-selectin immunofluorescence imaging; normalized: neutral wells 0, TNF-alpha wells 100; activation, % at 7.58 µM; 260,000 compounds, 0.37% hits; AID 686992;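 active means mean E-selectin-positive cell signal at least 10% of the positive control, reached in at least 60% of replicates, without over 20% cell loss; inconclusive means no rule given, readout overlaps actives, possibly toxicity-flagged; inactive means the rest, including those meeting only one limit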
Target sequence (P16581 whole entry, looked up): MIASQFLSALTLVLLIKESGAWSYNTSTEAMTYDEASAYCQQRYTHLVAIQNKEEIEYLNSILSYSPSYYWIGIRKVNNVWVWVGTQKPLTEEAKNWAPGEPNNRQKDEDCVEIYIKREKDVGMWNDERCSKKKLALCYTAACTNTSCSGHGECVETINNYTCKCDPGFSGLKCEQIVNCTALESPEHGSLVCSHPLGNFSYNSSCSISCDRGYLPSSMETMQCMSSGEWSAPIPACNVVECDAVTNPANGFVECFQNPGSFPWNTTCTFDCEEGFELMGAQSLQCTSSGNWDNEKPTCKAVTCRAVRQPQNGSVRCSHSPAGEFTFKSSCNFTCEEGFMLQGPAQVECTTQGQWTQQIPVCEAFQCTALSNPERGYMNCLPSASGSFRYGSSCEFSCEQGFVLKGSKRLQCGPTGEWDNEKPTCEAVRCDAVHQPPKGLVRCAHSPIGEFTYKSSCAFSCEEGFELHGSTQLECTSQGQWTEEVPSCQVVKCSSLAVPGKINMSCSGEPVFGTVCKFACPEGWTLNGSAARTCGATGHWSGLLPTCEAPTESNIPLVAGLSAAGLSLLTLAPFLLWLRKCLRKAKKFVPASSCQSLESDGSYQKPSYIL
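Assay system: HUVEC primary endothelial cells. Input: 3,000 HUVEC seeded per well. Doses: one compound dose added by pin transfer. Read-out basis: % PE-positive cells. Benchmarks: TNF-alpha high, DMSO low. Detection: immunofluorescence imaging. Buffer or medium: EGM-2, gelatin.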
Statin myotox sup: suppressors of simvastatin-induced myotoxicity in C2C12 myotubes. ATP luminescence, 48 h; scaled: DMSO 0, geranylgeraniol control 100. rescue of ATP level, % at 7.49 µM. 330,000 compounds, 0.78% hits. AID 602340;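 active means mean ATP rescue above about 67%, or every replicate alone reaching that limit, limit read from the data, passing the limit was not always enough; inconclusive means no clear call, values can overlap the other calls; inactive means mean under the limit and some replicate under it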;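 further: myotubes were challenged with 10 µM simvastatin during compound exposure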
* marks the source's active call; other numbers are inactive results; ? = inconclusive; nt = no result given.

SMILES | DENV2 CPE rescue | E-selectin induc | Statin myotox sup
COCC#Cc1cnc2c(c1)C(=O)N([C@@H](C)CO)C[C@H](C)[C@@H](CN(C)C(=O)Nc1ccccc1F)O2 | 5.7 | 0.2 | 23.1
O=C(NCCC1CCCCN1S(=O)(=O)c1ccccc1)C(=O)NCc1ccccn1 (configuration not stated) | 91.7* | nt | -5.0
COC(=O)C[C@@H]1C=C[C@H](NC(=O)Nc2ccc(C(F)(F)F)cc2)[C@@H](CO)O1 | -0.6 | -0.1 | -3.4
C[C@@H]1CN([C@@H](C)CO)C(=O)Cc2cc(NC(=O)CCCCCC(=O)Nc3ccccc3N)ccc2O[C@@H]1CN(C)CC1CC1 | -6.8 | -0.1 | nt
CO[C@@H]1CN(C)C(=O)c2cc(NC(=O)C3CC3)ccc2OC[C@@H](C)N(C(=O)c2ccccn2)C[C@H]1C | nt | -0.4 | -5.5
C/C=C/c1ccc([C@@H]2[C@@H](CO)N(C(C)=O)C23CN(C(=O)NC2CCCCC2)C3)cc1 | -4.9 | 0.0 | nt
CO[C@H]1CN(C)C(=O)c2ccc(NC(=O)C3CCCCC3)cc2OC[C@H](C)N(C(=O)c2ccccc2)C[C@@H]1C | 7.3 | -0.1 | -16.1
CCOC(=O)N1CCC(NC(=O)CCC(=O)N2CCOc3ccccc32)CC1 | nt | nt | 123.2*
C[C@@H]1CN([C@H](C)CO)C(=O)c2cc(NC(=O)C3CCCCC3)ccc2O[C@H]1CN(C)C(=O)Nc1ccc(F)cc1 | 55.4* | -0.7 | 10.1
COc1cccc(C#Cc2ccc([C@@H]3[C@@H](C#N)N(C(=O)C4CC4)[C@H]3CO)cc2)c1 | 25.5* | -0.5 | 0.3
COc1ccccc1CNC(=O)C[C@H]1C[C@H]2c3cc(NC(=O)c4cccnc4)ccc3O[C@H]2[C@@H](CO)O1 | 4.4 | -0.5 | -2.9
C[C@@H]1CN([C@H](C)CO)C(=O)Cc2cc(NC(=O)Nc3ccccc3)ccc2O[C@@H]1CN(C)S(=O)(=O)c1cccs1 | 3.1 | 0.3 | 8.1
Cn1c(-c2ccc(F)cc2)cnc1NCc1ccc(F)cc1 | nt | nt | 121.6*
C[C@@H]1CCCCO[C@H](CN(C)C(=O)C2CCCCC2)[C@@H](C)CN([C@@H](C)CO)C(=O)c2cc(NC(=O)CCCN(C)C)ccc2O1 | -1.7 | 0.2 | 43.5
C[C@H](CO)N1C[C@H](C)[C@H](CN(C)C(=O)C2CCC2)Oc2ncc(-c3cccc(F)c3)cc2C1=O | 1.4 | -0.3 | 6.1
CN(C)C(=O)c1ccc(-c2ccccc2[C@@H]2[C@H](C#N)N(C(=O)C3CC3)[C@H]2CO)cc1 | -4.6 | 0.1 | nt
COc1ccc(CN2CCC[C@]3(N[C@H](c4ccc(C)cc4)[C@@H]4C(=O)N(Cc5ccccc5)C(=O)[C@@H]43)C2=O)cc1 | 24.7* | nt | -6.2
CC(=O)Nc1ccc(NC(=O)CSc2nnc(-c3cccs3)n2N)cc1 | 59.6* | nt | -3.6
O=C(C[C@H]1C[C@H]2c3cc(NC(=O)NC4CCCC4)ccc3O[C@H]2[C@H](CO)O1)NC1CCCC1 | 0.0 | -0.3 | -2.3
O=C(CC(F)(F)F)N1C[C@@H]2[C@H](c3ccccc31)[C@@H](CO)N2C(=O)C1CC1 | 35.5* | 0.2 | 21.3
CC(C)(C)OC(=O)N1Cc2cc3ccccc3nc2C1 | 5.3 | -0.2 | nt
O=C(NCCC1CCCCN1S(=O)(=O)c1ccc(F)cc1)C(=O)NCc1ccccn1 (configuration not stated) | ? | 0.4 | -6.2
Nc1ccccc1O | nt | nt | -4.0
O=C(CCc1ccccc1)Nc1ccc(N2CCOCC2)c(Cl)c1 | nt | nt | 112.7*
COc1ccc(-c2ccc([C@H]3[C@@H](C#N)N(C(=O)NC(C)C)[C@@H]3CO)cc2)cc1 | -7.6 | -0.1 | 8.3
SMILES | DENV2 CPE rescue | E-selectin induc | Statin myotox sup
CCS(=O)(=O)N1CC2(C1)[C@@H](c1ccccc1)[C@H](CO)N2Cc1ccc(F)cc1 | 35.5* | 0.0 | nt
Cc1ccc(S(=O)(=O)Nc2ccc3c(c2)CC(=O)N([C@@H](C)CO)C[C@H](C)[C@@H](CN(C)Cc2ccc(-c4ccccc4)cc2)O3)cc1 | 11.9 | 0.1 | 128.6*
COc1ccc(N=C2S/C(=C\c3ccco3)C(=O)N2CC(C)C)cc1 | nt | nt | -7.1
O=C(Nc1ccccc1)N1CCCCN2[C@H](CO)[C@@H](c3ccc(-c4ccccc4)cc3)[C@@H]2C1 | -9.7 | -0.8 | nt
Cc1cc(NC(=O)c2ccc(Cl)cc2)n(CCC#N)n1 | 9.4 | nt | 31.1
C[C@@H]1CN([C@H](C)CO)C(=O)c2cc(NC(=O)Nc3cccc4ccccc34)ccc2O[C@@H]1CN(C)Cc1ccc(C(=O)Nc2ccccc2N)cc1 | ? | 5.7 | 148.7*
COc1ccc(S(=O)(=O)Nc2ccc3c(c2)C(=O)N([C@H](C)CO)C[C@@H](C)[C@H](CN(C)S(=O)(=O)c2ccc(F)cc2)OCCCC[C@H](C)O3)cc1 | -5.5 | 0.1 | 158.6*
O=C(C[C@H]1CC[C@@H]2[C@H](COC[C@H](O)CN2C(=O)c2ccc3c(c2)OCO3)O1)NC1Cc2ccccc2C1 | 23.7* | -0.1 | -9.1
C[C@H]1CN([C@@H](C)CO)C(=O)c2c(c3ccccc3n2C)-c2ccccc2CO[C@@H]1CN(C)S(=O)(=O)c1cccs1 | 3.8 | -1.2 | nt
COc1cc(C(=S)N2CCOCC2)ccc1OC(=O)c1ccccc1 | 3.0 | 0.3 | 7.1
C[C@@H]1CN([C@H](C)CO)C(=O)c2cccc(NC(=O)c3nc4ccccc4s3)c2O[C@@H]1CN(C)Cc1ccc(C(=O)Nc2ccccc2N)cc1 | 7.8 | 0.9 | ?
C[C@H](CO)N1C[C@H](C)[C@H](CN(C)C(=O)Nc2cccc3ccccc23)Oc2c(NC(=O)Nc3ccc(F)cc3)cccc2C1=O | -10.5 | -0.1 | -16.9
O=S(=O)(c1ccc(F)cc1)N1CCCN(c2nccc(C(F)(F)F)n2)CC1 | 3.8 | 30.5* | 5.7
O=C(C[C@@H]1CC[C@H]2[C@@H](COC[C@@H](O)CN2S(=O)(=O)c2cccc(Cl)c2)O1)N1CCOCC1 | 24.1* | 0.0 | -13.5
C[C@@H]1CN([C@@H](C)CO)C(=O)c2cc(NS(=O)(=O)c3ccc(Cl)cc3)ccc2O[C@H]1CN(C)CC1CC1 | 28.7* | 0.3 | -24.8
COc1ccc2c3c([nH]c2c1)[C@@H](CO)N(Cc1ccc(Cl)cc1)CC31CCN(Cc2nccs2)CC1 | -3.1 | -0.1 | nt
Cc1noc(C)c1S(=O)(=O)Nc1ccc2c(c1)C(=O)N([C@H](C)CO)C[C@@H](C)[C@H](CN(C)C(=O)Nc1cccc3ccccc13)O2 | -2.7 | -1.0 | 43.7
C[C@H](CO)N1C[C@H](C)[C@@H](CN(C)C(=O)Nc2ccc(F)cc2)Oc2ccc(NC(=O)Cn3cnnn3)cc2CC1=O | nt | -3.5 | 4.7
CCn1c(CNc2ccc(F)cc2)nnc1SCC(=O)Nc1ccccc1OC | nt | nt | 54.0
O=C(CCNC(=O)C1CCN(S(=O)(=O)c2ccccc2)CC1)NCc1ccccn1 | -0.7 | 0.4 | 4.8
C[C@@H]1CN([C@@H](C)CO)C(=O)c2cccc(NC(=O)c3nc4ccccc4s3)c2O[C@H]1CN(C)Cc1ccc(C(F)(F)F)cc1 | -2.5 | 0.9 | -30.7
C[C@@H]1CCCCO[C@H](CN(C)C(=O)C2CCCCC2)[C@H](C)CN([C@@H](C)CO)C(=O)c2cc(NC(=O)NC3CCCCC3)ccc2O1 | -1.1 | nt | -1.2
C[C@H](CO)N1C[C@H](C)[C@@H](CN(C)C(=O)NC2CCCCC2)Oc2ccc(NC(=O)CCC(F)(F)F)cc2CC1=O | 31.9* | 0.1 | 20.6
C[C@@H]1CCCCO[C@H](CN(C)C(=O)Nc2ccc3c(c2)OCO3)[C@H](C)CN([C@H](C)CO)C(=O)c2cc(N(C)C)ccc2O1 | 0.5 | -0.1 | -14.1
Cc1noc(C)c1S(=O)(=O)Nc1ccc2c(c1)CC(=O)N([C@H](C)CO)C[C@@H](C)[C@H](CN(C)Cc1ccc(C(=O)O)cc1)O2 | -4.9 | 0.9 | 33.9
CC1(C)CC(NC(=O)CC2CCCCC2)CC(C)(C)N1 | nt | nt | -1.7
CC(C)(C)OC(=O)N[C@@H](CC(=O)OCc1ccccc1)C(=O)O | -4.4 | nt | nt

Compound activity from PubChem BioAssay.
